ChEMBL document CHEMBL1629572 (Antimicrob Agents Chemother, 2009)
pIC50: −log10 of the molar value.

What was measured:
Neuraminidase [1] = target: T1, Neuraminidase (Influenza A virus, UniProt B4URF0); test: Inhibition of Influenza A virus (A/Puerto Rico/8/1934(H1N1)) neuraminidase after 30 mins by fluorescence analysis
Neuraminidase [2] = target: T1, Neuraminidase; test: Inhibition of Influenza A virus (A/Yamagata/32/1989(H1N1)) neuraminidase after 30 mins by fluorescence analysis
Neuraminidase [3] = target: T1, Neuraminidase; test: Inhibition of Influenza A virus (A/New Caledonia/20/1999(H1N1)) neuraminidase after 30 mins by fluorescence analysis
Neuraminidase [4] = target: T1, Neuraminidase; test: Inhibition of Influenza A virus (A/Yamagata/57/2002(H1N1)) neuraminidase after 30 mins by fluorescence analysis
Neuraminidase [5] = target: T1, Neuraminidase; test: Inhibition of Influenza A virus (A/Saitama/78/2003(H1N1)) neuraminidase after 30 mins by fluorescence analysis
Neuraminidase [6] = target: T1, Neuraminidase; test: Inhibition of Influenza A virus (A/Aichi/193/2004(H1N1)) neuraminidase after 30 mins by fluorescence analysis
Neuraminidase [7] = target: T1, Neuraminidase; test: Inhibition of Influenza A virus (A/Okinawa/42/2004(H1N1)) neuraminidase after 30 mins by fluorescence analysis
Neuraminidase [8] = target: T1, Neuraminidase; test: Inhibition of Influenza A virus (A/Aichi/169/2005(H1N1)) neuraminidase after 30 mins by fluorescence analysis
Neuraminidase [9] = target: T1, Neuraminidase; test: Inhibition of Influenza A virus (A/Singapore/1/1957(H2N2)) neuraminidase after 30 mins by fluorescence analysis
Neuraminidase [10] = target: T1, Neuraminidase; test: Inhibition of Influenza A virus (A/Kitakyushu/159/1993(H3N2)) neuraminidase after 30 mins by fluorescence analysis
Neuraminidase [11] = target: T1, Neuraminidase; test: Inhibition of Influenza A virus (A/Wyoming/03/2003(H3N2)) neuraminidase after 30 mins by fluorescence analysis
Neuraminidase [12] = target: T1, Neuraminidase; test: Inhibition of Influenza A virus (A/Wellington/1/2004(H3N2)) neuraminidase after 30 mins by fluorescence analysis
Neuraminidase [13] = target: T1, Neuraminidase; test: Inhibition of Influenza A virus (A/California/07/2004(H3N2)) neuraminidase after 30 mins by fluorescence analysis
Neuraminidase [14] = target: T1, Neuraminidase; test: Inhibition of Influenza A virus (A/Hiroshima/52/2005(H3N2)) neuraminidase after 30 mins by fluorescence analysis
Neuraminidase [15] = target: T1, Neuraminidase; test: Inhibition of Influenza A virus (A/Wisconsin/67/2005(H3N2)) neuraminidase after 30 mins by fluorescence analysis
Neuraminidase [16] = target: T1, Neuraminidase; test: Inhibition of Influenza A virus (A/Shiga/5/2002(H3N2)) neuraminidase after 30 mins by fluorescence analysis
Neuraminidase [17] = target: T1, Neuraminidase; test: Inhibition of Influenza A virus (A/Saitama/80/2003(H3N2)) neuraminidase after 30 mins by fluorescence analysis
Neuraminidase [18] = target: T1, Neuraminidase; test: Inhibition of Influenza A virus (A/Tokushima/1/2005(H3N2)) neuraminidase after 30 mins by fluorescence analysis
Neuraminidase [19] = target: T1, Neuraminidase; test: Inhibition of Influenza A virus (A/Saitama/07/2006(H3N2)) neuraminidase after 30 mins by fluorescence analysis
[20] = Inhibition of Influenza B virus (B/Brisbane/32/2002(Victoria) neuraminidase after 30 mins by fluorescence analysis
Summary of the method: (§1)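 Virus NA source was mixed with compound in 32.5 mM MES-NaOH pH 6.5 with 4 mM CaCl2 and preincubated 10 min at room temperature. Reaction ran 30 min at room temperature with 100 μM (final) 4-MU-NANA. Fluorescence was read at ex 360/em 460 nm, in triplicate. IC50 came from linear regression of residual activity against log concentration, using concentrations giving 10–90% residual activity.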

[21] = Inhibition of Influenza B virus (B/Malaysia/2506/2004(Victoria)) neuraminidase after 30 mins by fluorescence analysis; summary of the method: as §1
[22] = Inhibition of Influenza B virus (B/Shiga/17/2002(Victoria)) neuraminidase after 30 mins by fluorescence analysis; summary of the method: as §1
[23] = Inhibition of Influenza B virus (B/Akita/9/2003(Victoria)) neuraminidase after 30 mins by fluorescence analysis; summary of the method: as §1
[24] = Inhibition of Influenza B virus (B/Tokushima/1/2003(Victoria)) neuraminidase after 30 mins by fluorescence analysis; summary of the method: as §1
[25] = Inhibition of Influenza B virus (B/Yamagata/145/2003(Victoria)) neuraminidase after 30 mins by fluorescence analysis; summary of the method: as §1
[26] = Inhibition of Influenza B virus (B/Mie/1/1993(Yamagata)) neuraminidase after 30 mins by fluorescence analysis; summary of the method: as §1
[27] = Inhibition of Influenza B virus (B/Shanghai/361/2002(Yamagata)) neuraminidase after 30 mins by fluorescence analysis; summary of the method: as §1
[28] = Inhibition of Influenza B virus (B/Shizuoka/58/2004(Yamagata)) neuraminidase after 30 mins by fluorescence analysis; summary of the method: as §1
[29] = Inhibition of Influenza B virus (B/Yamagata/85/2004(Yamagata)) neuraminidase after 30 mins by fluorescence analysis; summary of the method: as §1
[30] = Inhibition of Influenza B virus (B/Yamagata/87/2004(Yamagata)) neuraminidase after 30 mins by fluorescence analysis; summary of the method: as §1
[31] = Inhibition of Influenza B virus (B/Aichi/186/2005(Yamagata)) neuraminidase after 30 mins by fluorescence analysis; summary of the method: as §1
[32] = Inhibition of Influenza B virus (B/Sapporo/29/2005(Yamagata)) neuraminidase after 30 mins by fluorescence analysis; summary of the method: as §1
[33] = Inhibition of Influenza B virus (B/Tokushima/1/2005(Yamagata)) neuraminidase after 30 mins by fluorescence analysis; summary of the method: as §1
[34] = Inhibition of Influenza B virus (B/Yamagata/1/2005(Yamagata)) neuraminidase after 30 mins by fluorescence analysis; summary of the method: as §1
[35] = Inhibition of Influenza B virus (B/Yamagata/113/2005(Yamagata)) neuraminidase after 30 mins by fluorescence analysis; summary of the method: as §1
Neuraminidase [36] = target: T1, Neuraminidase; test: Inhibition of Influenza A virus (A/R(duck/Mongolia/54/01-duck/Mongolia/47/01)([…])) neuraminidase after 30 mins by fluorescence analysis
Neuraminidase [37] = target: T1, Neuraminidase; test: Inhibition of Influenza A virus (A/duck/Hokkaido/84/2002(H5N3)) neuraminidase after 30 mins by fluorescence analysis
Neuraminidase [38] = target: T1, Neuraminidase; test: Inhibition of Influenza A virus (A/turkey/Ontario/6,118/1968(H8N4)) neuraminidase after 30 mins by fluorescence analysis
Neuraminidase [39] = target: T1, Neuraminidase; test: Inhibition of Influenza A virus (A/duck/England/1/1956(H11N6)) neuraminidase after 30 mins by fluorescence analysis
Neuraminidase [40] = target: T1, Neuraminidase; test: Inhibition of Influenza A virus (A/duck/Ukraine/1/1963(H3N8)) neuraminidase after 30 mins by fluorescence analysis
Influenza A virus [41] = test: Antiviral activity against Influenza A virus (A/Puerto Rico/8/1934(H1N1)) infected in mouse infection model at 0.3 umol/kg, itn administered 4 hrs pre-infection and at 4 hrs and 17 hrs post-infection up to 20 days; type: functional, organism-based
Summary of the method: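 BALB/c females, 5–6 weeks old, were anaesthetised and infected intranasally with 1,500 PFU/mouse A/PR/8/34 in PBS with 0.42% BSA. Three intranasal doses of 0.3 μmol/kg in saline (50 μl) were given at 4 h pre-infection and at 4 h and 17 h post-infection. Survival was read daily for 20 days, 10–12 mice per group.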

Influenza A virus [42] = test: Antiviral activity against Influenza A virus (A/Puerto Rico/8/1934(H1N1)) infected in mouse infection model at 95 ug/kg, itn administered 4 hrs pre-infection and at 4 hrs and 17 hrs post-infection up to 20 days; type: functional, organism-based

T1 sequence (B4URF0 whole entry): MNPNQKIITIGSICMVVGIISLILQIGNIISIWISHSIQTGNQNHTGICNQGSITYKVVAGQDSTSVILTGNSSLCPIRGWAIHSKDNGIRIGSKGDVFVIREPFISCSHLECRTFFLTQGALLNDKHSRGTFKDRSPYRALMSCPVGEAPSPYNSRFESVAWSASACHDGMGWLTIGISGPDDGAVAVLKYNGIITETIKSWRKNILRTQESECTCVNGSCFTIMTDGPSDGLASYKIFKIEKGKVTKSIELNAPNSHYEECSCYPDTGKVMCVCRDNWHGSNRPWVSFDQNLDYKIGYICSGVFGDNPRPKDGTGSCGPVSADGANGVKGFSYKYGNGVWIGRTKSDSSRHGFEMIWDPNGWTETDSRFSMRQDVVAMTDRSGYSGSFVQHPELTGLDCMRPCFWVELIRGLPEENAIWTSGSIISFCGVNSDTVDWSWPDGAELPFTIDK

CCCCCCCC(=O)OC[C@@H](O)[C@@H](OC)[C@@H]1OC(C(=O)O)=C[C@H](NC(=N)N)[C@H]1NC(C)=O [LANINAMIVIR OCTANOATE]
pIC50 (Neuraminidase [1]): 6.03 | pIC50 (Neuraminidase [2]): 6.05 | pIC50 (Neuraminidase [3]): 6.18 | pIC50 (Neuraminidase [4]): 5.93 | pIC50 (Neuraminidase [5]): 6.03 | pIC50 (Neuraminidase [6]): 6.01 | pIC50 (Neuraminidase [7]): 6.20 | pIC50 (Neuraminidase [8]): 6.18 | pIC50 (Neuraminidase [9]): 6.89 | pIC50 (Neuraminidase [10]): 6.66 | pIC50 (Neuraminidase [11]): 6.94 | pIC50 (Neuraminidase [12]): 6.80 | pIC50 (Neuraminidase [13]): 6.87 | pIC50 (Neuraminidase [14]): 7.16 | pIC50 (Neuraminidase [15]): 6.73 | pIC50 (Neuraminidase [16]): 7.19 | pIC50 (Neuraminidase [17]): 7.41 | pIC50 (Neuraminidase [18]): 6.88 | pIC50 (Neuraminidase [19]): 7.20 | pIC50 [20]: 5.00 | pIC50 [21]: 4.95 | pIC50 [22]: 5.11 | pIC50 [23]: 4.86 | pIC50 [24]: 4.86 | pIC50 [25]: 4.80 | pIC50 [26]: 5.16 | pIC50 [27]: 5.18 | pIC50 [28]: 5.12 | pIC50 [29]: 5.14 | pIC50 [30]: 5.11 | pIC50 [31]: 5.45 | pIC50 [32]: 5.44 | pIC50 [33]: 5.43 | pIC50 [34]: 5.44 | pIC50 [35]: 5.46 | pIC50 (Neuraminidase [36]): 6.56 | pIC50 (Neuraminidase [37]): 6.34 | pIC50 (Neuraminidase [38]): 6.38 | pIC50 (Neuraminidase [39]): 6.58 | pIC50 (Neuraminidase [40]): 5.98 | Activity (Influenza A virus [41]): Non-toxic | Activity (Influenza A virus [42]): Non-toxic
